Measurements published in article PMC5832441 (Nature, 2017).

Columns and labels:
[1] = tested on: CTR; conditions: cited from earlier work
[2] = tested on: calcitonin receptor (CTR); experiment: Whole cell radioligand competition binding with 125I-sCT; set-up: species or system human; conditions: competition with 125I-sCT(8-32), N130D mutant; five independent experiments
Method in brief: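 Cos7 cells in DMEM/10% FBS, transiently transfected with PEI (DNA:PEI 1:6 in 150mM NaCl, 15 min) and seeded at 3 × 10⁴/well for 48 h at 37°C, 5% CO₂. Total binding: 0.05 nM ¹²⁵I-sCT(8-32) alone. Nonspecific binding: co-incubation with 1 μM sCT(8-32). Each experiment normalised to its own specific binding.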

[3] = tested on: HA-FLAG-3C-CTR-3C-8xHis CTR with Gs protein heterotrimer; experiment: [35S]GTPγS binding on CTR expressed in insect cells; format: biochemical, human; conditions: insect cell membranes, absence and presence of Gs heterotrimer; four independent experiments
[4] = tested on: calcitonin receptor (CTR); experiment: cAMP accumulation in transfected COS7 or 3T3-FlpIn cells; format: cell-based, human
Method in brief: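 COS7 or 3T3-FlpIn cells transfected with PEI (DNA:PEI 1:6 in 150mM NaCl, 15 min), plated at 3 × 10⁴/well and held 48 h at 37°C, 5% CO₂. Signals converted to cAMP using a parallel standard curve, then normalised to 100 μM forskolin within each cell line. For efficacy, Black-Leff operational model (Logτ_c) applied, corrected for cell-surface expression.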

[5] = tested on: calcitonin receptor (CTR); experiment: ERK1/2 phosphorylation; format: cell-based, human; conditions: H302A mutant, 3T3-FlpIn cells; four independent experiments in duplicate
Method in brief: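 3T3-FlpIn cells grown in DMEM with 10% v/v FBS at 37°C. Transient transfection used PEI; DNA and PEI in 150mM NaCl were combined 1:6 and left 15 min before adding to the cell suspension. Cells were plated at 3 × 10⁴/well and held 48 h at 37°C, 5% CO₂ before the pERK1/2 AlphaScreen read.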

[6] = cell surface ELISA to N-terminal epitope tag; conditions: glycan lost; control: WT CTR

In the case of salmon calcitonin [sCT], the off-rate [1] is listed as “very slow off-rate”, the “sCT affinity at N130D CTR compared to WT” value [2] is listed as “reduced affinity” and the “G protein activation via GTPγS binding, sCT concentration response” value [3] is listed as “can robustly activate Gs”. The “sCT-mediated cAMP efficacy at Δ414 CTR” value ([4]; COS7 cells, truncation after Trp413, 5 independent experiments in duplicate) was “no effect on receptor function”, the “sCT potency in cAMP production at H302A CTR” value ([4]; H302A mutant, 3T3-FlpIn cells, four independent experiments in duplicate) was “reduced potency” and the “sCT potency in cAMP accumulation at N130D CTR relative to WT” value ([4]; N130D mutant, five independent experiments) was “reduce the potency”. For the same molecule, the “sCT potency in phosphorylation of ERK1/2 at H302A CTR” value [5] was “reduced potency”.

B1: calcitonin receptor (CTR): N28D (protein)
parent chain: MRFTFTSRCLALFLLLNHPTPILPAFSNQTYPTIEPKPFLYVVGRKKMMDAQYKCYDRMQQLPAYQGEGPYCNRTWDGWLCWDDTPAGVLSYQFCPDYFPDFDPSEKVTKYCDEKGVWFKHPENNRTWSNYTMCNAFTPEKLKNAYVLYYLAIVGHSLSIFTLVISLGIFVFFRSLGCQRVTLHKNMFLTYILNSMIIIIHLVEVVPNGELVRRDPVSCKILHFFHQYMMACNYFWMLCEGIYLHTLIVVAVFTEKQRLRWYYLLGWGFPLVPTTIHAITRAVYFNDNCWLSVETHLLYIIHGPVMAALVVNFFFLLNIVRVLVTKMRETHEAESHMYLKAVKATMILVPLLGIQFVVFPWRPSNKMLGKIYDYVMHSLIHFQGFFVATIYCFCNNEVQTTVKRQWAQFKIQWNQRWGRRPSNRSARAAAAAAEAGDIPIYICHQELRNEPANNQGEESAEIIPLNIIEQESSA
In the case of B1, the expression_or_secretion [6] is reported as “no change”.

B2: calcitonin receptor (CTR): N73D (protein)
parent chain: MRFTFTSRCLALFLLLNHPTPILPAFSNQTYPTIEPKPFLYVVGRKKMMDAQYKCYDRMQQLPAYQGEGPYCNRTWDGWLCWDDTPAGVLSYQFCPDYFPDFDPSEKVTKYCDEKGVWFKHPENNRTWSNYTMCNAFTPEKLKNAYVLYYLAIVGHSLSIFTLVISLGIFVFFRSLGCQRVTLHKNMFLTYILNSMIIIIHLVEVVPNGELVRRDPVSCKILHFFHQYMMACNYFWMLCEGIYLHTLIVVAVFTEKQRLRWYYLLGWGFPLVPTTIHAITRAVYFNDNCWLSVETHLLYIIHGPVMAALVVNFFFLLNIVRVLVTKMRETHEAESHMYLKAVKATMILVPLLGIQFVVFPWRPSNKMLGKIYDYVMHSLIHFQGFFVATIYCFCNNEVQTTVKRQWAQFKIQWNQRWGRRPSNRSARAAAAAAEAGDIPIYICHQELRNEPANNQGEESAEIIPLNIIEQESSA
With B2 the expression_or_secretion [6] was “no change”.

B3: calcitonin receptor (CTR): N125D (protein)
parent chain: MRFTFTSRCLALFLLLNHPTPILPAFSNQTYPTIEPKPFLYVVGRKKMMDAQYKCYDRMQQLPAYQGEGPYCNRTWDGWLCWDDTPAGVLSYQFCPDYFPDFDPSEKVTKYCDEKGVWFKHPENNRTWSNYTMCNAFTPEKLKNAYVLYYLAIVGHSLSIFTLVISLGIFVFFRSLGCQRVTLHKNMFLTYILNSMIIIIHLVEVVPNGELVRRDPVSCKILHFFHQYMMACNYFWMLCEGIYLHTLIVVAVFTEKQRLRWYYLLGWGFPLVPTTIHAITRAVYFNDNCWLSVETHLLYIIHGPVMAALVVNFFFLLNIVRVLVTKMRETHEAESHMYLKAVKATMILVPLLGIQFVVFPWRPSNKMLGKIYDYVMHSLIHFQGFFVATIYCFCNNEVQTTVKRQWAQFKIQWNQRWGRRPSNRSARAAAAAAEAGDIPIYICHQELRNEPANNQGEESAEIIPLNIIEQESSA
In the case of B3, the expression_or_secretion [6] is reported as “no change”.

B4: calcitonin receptor (CTR): N130D (protein)
parent chain: MRFTFTSRCLALFLLLNHPTPILPAFSNQTYPTIEPKPFLYVVGRKKMMDAQYKCYDRMQQLPAYQGEGPYCNRTWDGWLCWDDTPAGVLSYQFCPDYFPDFDPSEKVTKYCDEKGVWFKHPENNRTWSNYTMCNAFTPEKLKNAYVLYYLAIVGHSLSIFTLVISLGIFVFFRSLGCQRVTLHKNMFLTYILNSMIIIIHLVEVVPNGELVRRDPVSCKILHFFHQYMMACNYFWMLCEGIYLHTLIVVAVFTEKQRLRWYYLLGWGFPLVPTTIHAITRAVYFNDNCWLSVETHLLYIIHGPVMAALVVNFFFLLNIVRVLVTKMRETHEAESHMYLKAVKATMILVPLLGIQFVVFPWRPSNKMLGKIYDYVMHSLIHFQGFFVATIYCFCNNEVQTTVKRQWAQFKIQWNQRWGRRPSNRSARAAAAAAEAGDIPIYICHQELRNEPANNQGEESAEIIPLNIIEQESSA
For B4, the expression_or_secretion [6] was “no change”.
